Assay [1] concerns the target T1, Muscarinic acetylcholine receptor M2 (Homo sapiens) (UniProt P08172).
T1 sequence (whole entry): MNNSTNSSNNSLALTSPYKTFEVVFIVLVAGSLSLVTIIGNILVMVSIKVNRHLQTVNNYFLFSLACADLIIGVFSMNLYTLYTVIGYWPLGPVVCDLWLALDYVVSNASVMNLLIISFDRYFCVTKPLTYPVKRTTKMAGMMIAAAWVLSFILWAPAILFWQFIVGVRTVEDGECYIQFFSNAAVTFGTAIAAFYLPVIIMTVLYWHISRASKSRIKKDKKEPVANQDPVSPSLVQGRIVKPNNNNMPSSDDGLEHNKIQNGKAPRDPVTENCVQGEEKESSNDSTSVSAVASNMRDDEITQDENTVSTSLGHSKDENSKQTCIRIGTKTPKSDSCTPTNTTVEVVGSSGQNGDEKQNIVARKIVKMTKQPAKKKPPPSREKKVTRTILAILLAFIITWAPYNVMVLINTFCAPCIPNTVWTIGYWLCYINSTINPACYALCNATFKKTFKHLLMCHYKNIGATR
Briefly: Displacement of [3H]NMS from human M2 AChR expressed in CHO cell membranes at 100 uM after 1 to 2 hrs by liquid scintillation spectrometry method relative to control. The gist of the method: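 CHO membranes expressing the human subtype (20 µg protein/well) with 0.3 nM [3H]NMS and analog (1 nM–100 µM) in 50 mM Tris-HCl pH 7.4, 2 h at 25 °C. Filtered on GF/B, washed, counted by scintillation. IC50 taken from curves to give Ki; three independent experiments in duplicate.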
In general terms: In a radioligand displacement assay an active substance lowers the binding of a labelled ligand.

Assay [2] addresses T2, Muscarinic acetylcholine receptor M2 (Homo sapiens, UniProt P08172).
T2 sequence (P08172 whole entry): T1 sequence (whole entry)
Briefly: Displacement of [3H]NMS from human M2 AChR expressed in CHO cell membranes after 1 to 2 hrs by liquid scintillation spectrometry method. The procedure, abridged: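 CHO membranes expressing the human subtype (20 µg protein/well) with 0.3 nM [3H]NMS and analog (1 nM–100 µM) in 50 mM Tris-HCl pH 7.4, 2 h at 25 °C. […] Filtered on GF/B, washed, counted by scintillation. IC50 taken from curves to give Ki; three independent experiments in duplicate.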

Assay [3] deals with T3, Muscarinic acetylcholine receptor M1 (Homo sapiens, UniProt P11229).
T3 sequence (P11229 whole entry): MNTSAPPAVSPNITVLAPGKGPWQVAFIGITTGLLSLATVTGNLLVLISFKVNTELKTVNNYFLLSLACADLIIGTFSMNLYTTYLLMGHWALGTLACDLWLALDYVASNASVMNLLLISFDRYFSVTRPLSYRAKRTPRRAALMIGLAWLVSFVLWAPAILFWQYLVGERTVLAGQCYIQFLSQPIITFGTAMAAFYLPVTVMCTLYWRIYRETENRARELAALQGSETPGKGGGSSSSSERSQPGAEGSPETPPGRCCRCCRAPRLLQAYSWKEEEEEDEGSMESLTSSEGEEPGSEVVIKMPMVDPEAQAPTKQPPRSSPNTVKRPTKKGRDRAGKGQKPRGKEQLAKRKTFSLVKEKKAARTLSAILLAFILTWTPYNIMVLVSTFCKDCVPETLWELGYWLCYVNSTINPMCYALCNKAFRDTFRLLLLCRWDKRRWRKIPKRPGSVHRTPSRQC
The experiment in a line: Displacement of [3H]NMS from human M1 AChR expressed in CHO cell membranes after 1 to 2 hrs by liquid scintillation spectrometry method. The format is cell-based.

Assay [4] addresses T4, Muscarinic acetylcholine receptor M3 (Homo sapiens, UniProt P20309). Briefly: Displacement of [3H]NMS from human M3 AChR expressed in CHO cell membranes after 1 to 2 hrs by liquid scintillation spectrometry method. Type of assay: cell-based.
Target sequence in this assay (P20309 whole entry): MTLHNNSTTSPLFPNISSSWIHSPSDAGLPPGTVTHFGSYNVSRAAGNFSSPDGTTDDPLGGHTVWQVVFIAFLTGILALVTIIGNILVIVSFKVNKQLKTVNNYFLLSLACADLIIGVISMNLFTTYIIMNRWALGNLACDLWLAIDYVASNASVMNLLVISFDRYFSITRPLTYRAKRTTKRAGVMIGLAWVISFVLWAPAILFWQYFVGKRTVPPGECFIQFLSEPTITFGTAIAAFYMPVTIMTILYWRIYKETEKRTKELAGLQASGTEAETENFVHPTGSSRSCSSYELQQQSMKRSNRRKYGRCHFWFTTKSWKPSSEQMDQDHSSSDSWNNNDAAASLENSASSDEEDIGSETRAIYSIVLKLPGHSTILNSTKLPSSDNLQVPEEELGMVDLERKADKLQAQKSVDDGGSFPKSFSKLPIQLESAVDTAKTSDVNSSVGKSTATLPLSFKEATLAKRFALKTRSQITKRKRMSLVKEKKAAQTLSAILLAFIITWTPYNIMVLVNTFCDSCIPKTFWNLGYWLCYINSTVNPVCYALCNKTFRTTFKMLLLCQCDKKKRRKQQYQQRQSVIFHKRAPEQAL
In assay [5] the target is T5, Muscarinic acetylcholine receptor M1 (Homo sapiens) (UniProt P11229).
T5 sequence (whole entry): T3 sequence (P11229 whole entry)
The note with it: CHO, at 100 µM.

Assay [6] is filed under the species Homo sapiens. The experiment in a line: Selectivity ratio of Ki for displacement of [3H]NMS from human M1 AChR expressed in CHO cell membranes to Ki for displacement of [3H]NMS from human M5 AChR expressed in CHO cell membranes.
Assay [7] addresses T4, Muscarinic acetylcholine receptor M3. To be noted: CHO, at 100 µM.
Target sequence in this assay (P20309 whole entry, looked up): as the sequence (P20309 whole entry) above
The target of assay [8] is T6, Muscarinic acetylcholine receptor M5 (Homo sapiens, UniProt P08912).
T6 sequence (P08912 whole entry): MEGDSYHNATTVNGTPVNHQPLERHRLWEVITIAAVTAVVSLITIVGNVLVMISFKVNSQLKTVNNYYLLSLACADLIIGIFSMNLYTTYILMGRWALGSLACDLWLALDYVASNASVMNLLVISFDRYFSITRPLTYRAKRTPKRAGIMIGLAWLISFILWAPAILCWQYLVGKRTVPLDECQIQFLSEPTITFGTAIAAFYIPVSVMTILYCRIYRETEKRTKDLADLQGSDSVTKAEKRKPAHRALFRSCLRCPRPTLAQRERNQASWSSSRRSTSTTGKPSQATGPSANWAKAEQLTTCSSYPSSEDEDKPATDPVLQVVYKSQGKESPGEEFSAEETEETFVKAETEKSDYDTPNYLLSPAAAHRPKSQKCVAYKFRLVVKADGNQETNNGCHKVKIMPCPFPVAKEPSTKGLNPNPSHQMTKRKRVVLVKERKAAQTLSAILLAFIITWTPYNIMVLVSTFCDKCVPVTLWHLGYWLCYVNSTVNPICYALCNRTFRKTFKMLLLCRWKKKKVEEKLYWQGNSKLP
Briefly: Displacement of [3H]NMS from human M5 AChR expressed in CHO cell membranes after 1 to 2 hrs by liquid scintillation spectrometry method. The gist of the method: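 CHO membranes expressing human M5 (10 µg protein/well) with 0.3 nM [3H]NMS and analog (1 nM–100 µM) in 50 mM Tris-HCl pH 7.4, 2 h at 25 °C. Filtered on GF/B, counted by scintillation. IC50 converted to Ki; three independent experiments in duplicate.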

In assay [9] the target is T7, Muscarinic acetylcholine receptor M5 (Homo sapiens) (UniProt P08912).
T7 sequence (whole entry): T6 sequence (P08912 whole entry)
Briefly: Displacement of [3H]NMS from human M5 AChR expressed in CHO cell membranes at 100 uM after 1 to 2 hrs by liquid scintillation spectrometry method relative to control. The gist of the method: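 CHO membranes expressing human M5 (10 µg protein/well) with 0.3 nM [3H]NMS and analog (1 nM–100 µM) in 50 mM Tris-HCl pH 7.4, 2 h at 25 °C. […] Filtered on GF/B, counted by scintillation. IC50 converted to Ki; three independent experiments in duplicate.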

The species named for assay [10] is Homo sapiens. Briefly: Selectivity ratio of Ki for displacement of [3H]NMS from human M2 AChR expressed in CHO cell membranes to Ki for displacement of [3H]NMS from human M3 AChR expressed in CHO cell membranes.

By Ki is commonly meant a dissociation constant, usually derived from enzyme kinetics or from competition with a known ligand. Higher therefore signals lower affinity.

On to `O=C(OCc1ccc2c(c1)OCO2)N(c1ccccc1)C1CN2CCC1CC2` (stereo not drawn), for which the Imax is 99.4% in [1], 100% in assay [5], 99.9% in assay [7] and 99.7% in assay [9]. Besides, the Ki turned out to be 30 nM in assay [2], 30 nM in [3], 19 nM in [4] and 40 nM in assay [8]. Moreover, the Ratio Ki was 0.8 in the assay listed under Homo sapiens [6] and 1.7 in the assay filed under Homo sapiens [10].
As to `O=C(OCc1ccc(Cl)c(Cl)c1)N(c1ccccc1)C1CN2CCC1CC2` (stereo not drawn), the Imax is 97.5% in assay [1], 100% in [5], 95.8% in assay [7] and 98.6% in assay [9]. Besides, the Ki in assay [2] was 220 nM; in assay [3], 60 nM; in assay [4] it was 70 nM; in [8] it was 60 nM. The Ratio Ki was 0.9 in the assay listed under Homo sapiens [6] and 3.3 in the assay listed under Homo sapiens [10].
Take `COc1ccc(CCN(C(=O)OC2CN3CCC2CC3)c2ccccc2)cc1OC` (racemic): the Imax is 98.6% in assay [1], 100% in assay [5], 99.7% in [7] and 99.8% in [9]. Moreover, the Ki in assay [2] is 350 nM; in [3], 95 nM; in [4], 60 nM; in [8], 65 nM. The Ratio Ki was 1.5 in the assay listed under Homo sapiens [6] and 5.7 in the assay filed under Homo sapiens [10].
For the compound `O=C(OCc1ccccc1)N(c1ccccc1)C1CN2CCC1CC2` (stereo not drawn), the Imax in [1] came out at 99.4%; in assay [5], 99.5%; in assay [7], 98.6%; in [9], 97.2%. Moreover, the Ki turned out to be 120 nM in assay [2], 190 nM in assay [3], 90 nM in assay [4] and 150 nM in [8]. In addition, the Ratio Ki in the assay filed under Homo sapiens [6] amounted to 1.3; in the assay listed under Homo sapiens [10], 1.2.
Consider `COc1ccc(CCOC(=O)N(c2ccccc2)C2CN3CCC2CC3)cc1` (stereo not drawn), for which the Ki in assay [3] is 760 nM; in assay [4], 420 nM; in assay [8] it was 230 nM. The results for the Imax in assay [5], in assay [7] and in assay [9] were 98.4%, 99.3% and 98.9%, respectively. In the assay listed under Homo sapiens [6], the Ratio Ki worked out at 3.3.
Regarding `COc1ccc(CCCOC(=O)N(c2ccccc2)C2CN3CCC2CC3)cc1OC` (stereo not drawn), the Ki came out at 1460 nM in assay [3], 1560 nM in assay [4] and 1610 nM in assay [8]. The Imax came to 97.1% in assay [5], 96.3% in assay [7] and 99% in assay [9]. Besides, the Ratio Ki in the assay filed under Homo sapiens [6] stood at 0.9.
For the compound `O=C(OCCCc1ccc(Cl)c(Cl)c1)N(c1ccccc1)C1CN2CCC1CC2` (stereo not drawn), the Imax in [1] is 99.9%; in assay [5], 100%; in assay [7], 100%; in assay [9] it was 99.4%. The Ki in assay [2] stood at 300 nM; in assay [3], 170 nM; in assay [4] it was 60 nM; in assay [8], 130 nM. Also, the values for the Ratio Ki in the assay filed under Homo sapiens [6] and in the assay listed under Homo sapiens [10] were 1.3 and 4.7, respectively.
Take `O=C(OCCCc1ccc(F)c(F)c1)N(c1ccccc1)C1CN2CCC1CC2` (stereo not drawn): the Ki in [3] was 300 nM; in [4] it was 220 nM; in assay [8], 100 nM. The Imax amounted to 100% in [5], 99.5% in assay [7] and 99.4% in assay [9]. In the assay listed under Homo sapiens [6], the Ratio Ki stood at 3.
Turning to `COc1ccc(CCN(C(=O)OC2CCN(C)CC2)c2ccccc2)cc1OC`, the Ki in assay [3] came to 770 nM; in assay [4], 1280 nM; in [8] it was 380 nM. The Imax in assay [5] amounted to 99%; in assay [7], 96.6%; in [9], 96.5%. Besides, the Ratio Ki in the assay filed under Homo sapiens [6] is 2.
As for `COc1ccc(COC(=O)N(c2ccccc2)C2CN3CCC2CC3)cc1F` (stereo not drawn), the Imax in assay [1] was found to be 98.8%; in [5] it was 99.5%; in assay [7], 100%; in assay [9], 96.7%. Moreover, the Ki was 100 nM in assay [2], 70 nM in [3], 50 nM in [4] and 40 nM in [8]. Moreover, the figures for the Ratio Ki in the assay listed under Homo sapiens [6] and in the assay listed under Homo sapiens [10] were 1.5 and 1.8, respectively.
Consider `COc1ccc(CCCOC(=O)N(c2ccccc2)C2CN3CCC2CC3)cc1` (stereo not drawn), for which the Ki is 590 nM in assay [3], 390 nM in assay [4] and 640 nM in assay [8]. Moreover, the Imax came to 98.5% in assay [5], 96.8% in assay [7] and 99.5% in assay [9]. In addition, the Ratio Ki in the assay listed under Homo sapiens [6] came out at 0.9.
As for `COc1ccc(CCOC(=O)N(c2ccccc2)C2CN3CCC2CC3)cc1OC` (stereo not drawn), the Ki in assay [3] amounted to 6980 nM; in assay [4], 2760 nM; in assay [8] it was 3490 nM. Besides, the Imax in assay [5] was 90.6%; in [7] it was 85.9%; in assay [9] it was 94%. Further, in the assay listed under Homo sapiens [6], the Ratio Ki was 2.
Take `O=C(OCCCc1ccccc1)N(c1ccccc1)C1CN2CCC1CC2` (stereo not drawn): the results for the Ki in assay [3], in assay [4] and in assay [8] were 780 nM, 550 nM and 260 nM, respectively. Further, the values for the Imax in assay [5], in assay [7] and in assay [9] were 99.1%, 98.9% and 95.7%, respectively. For the same compound, in the assay filed under Homo sapiens [6], the Ratio Ki was found to be 3.
With `Cc1ccc(CCCOC(=O)N(c2ccccc2)C2CN3CCC2CC3)cc1F` (stereo not drawn), the Ki is 200 nM in assay [3], 130 nM in assay [4] and 130 nM in [8]. Besides, the Imax in assay [5] was found to be 100%; in assay [7] it was 100%; in assay [9], 99.9%. In addition, in the assay filed under Homo sapiens [6], the Ratio Ki came to 1.5.
Consider `CN1CCCC(OC(=O)N(CCc2ccc(F)cc2)c2ccccc2)C1` (stereo not drawn), for which the Ki in [3] is 120 nM; in [4] it was 350 nM; in [8] it was 150 nM. Moreover, the values for the Imax in assay [5], in assay [7] and in assay [9] were 99.9%, 99% and 99.9%, respectively. In addition, in the assay filed under Homo sapiens [6], the Ratio Ki was found to be 0.8.
